CFTR F508del cor: CFTR F508del correction in bronchial cells. 350,000 tested, 0.36% active. activity (quench increase), % at 7.58 µM. CFBE cells, YFP halide quenching; stimulated with forskolin plus potentiator P3; % fluorescence drop versus neutral controls;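 active = mean added fluorescence quench of at least 8% versus neutral control, with both replicates also reaching 8%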;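 note: cells transiently co-express mutant CFTR-F508del with the halide-sensitive YFP; corrector assay measuring rescue of mutant channel to the surface after 24 h compound exposure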
FGF22 binding: FGF22 (human) thermal shift binding; activity (Tm shift, normalised), % at 9.99 µM; recombinant FGF22 thermal shift, SYPRO orange fluorescence; percent of sucrose octasulfate shift, DMSO zero; Q9HCT0; AID 651658; 340,000 tested, 1.5% active;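 active = mean Tm shift, scaled 0 neutral to 100 positive control, at about 1.3% or above, every replicate too, limit read from the data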
Target sequence (Q9HCT0 whole entry, looked up): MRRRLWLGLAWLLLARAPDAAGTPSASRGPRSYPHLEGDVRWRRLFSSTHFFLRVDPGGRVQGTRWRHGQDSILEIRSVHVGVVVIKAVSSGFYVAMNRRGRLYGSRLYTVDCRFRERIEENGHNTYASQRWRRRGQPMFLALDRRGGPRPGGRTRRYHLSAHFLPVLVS
S100A4 MyoIIA: S100A4-myosin IIA interaction inhibition; 360,000 tested, 0.14% active; S100A4/TAMRA-MyoIIA peptide fluorescence polarization; P26447; AID 652163; inhibition, % at 10.7 µM;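 active = mean inhibition of at least 70% across replicates, with every replicate also reaching that level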
Target sequence (P26447 whole entry, looked up): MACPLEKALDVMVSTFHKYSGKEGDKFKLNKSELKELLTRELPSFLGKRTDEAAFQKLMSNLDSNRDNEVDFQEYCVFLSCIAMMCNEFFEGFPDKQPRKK
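Test system – S100A4 monomer (human) · Compound – single-point compound testing · Schedule – 5 min incubation before reading · Probe or stimulus – TAMRA-labelled myosin IIA heavy-chain peptide probe, 5 nM · Benchmarks – neutral control DMSO, positive control TFP · Medium – Calcium-containing HEPES buffer, pH 7.2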
dFosB act: enhances mouse delta FosB homodimer DNA binding; P13346; purified delta FosB, TAMRA-CDK5 oligo fluorescence polarization; percent of positive-control signal above neutral wells; activation, % at 25 µM; 340,000 tested, 0.99% active; AID 493131;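 active = mean activation above about 17%, with every replicate also reaching it, limit read from the data, passing the limit was not always enough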
Target sequence (P13346 whole entry, looked up): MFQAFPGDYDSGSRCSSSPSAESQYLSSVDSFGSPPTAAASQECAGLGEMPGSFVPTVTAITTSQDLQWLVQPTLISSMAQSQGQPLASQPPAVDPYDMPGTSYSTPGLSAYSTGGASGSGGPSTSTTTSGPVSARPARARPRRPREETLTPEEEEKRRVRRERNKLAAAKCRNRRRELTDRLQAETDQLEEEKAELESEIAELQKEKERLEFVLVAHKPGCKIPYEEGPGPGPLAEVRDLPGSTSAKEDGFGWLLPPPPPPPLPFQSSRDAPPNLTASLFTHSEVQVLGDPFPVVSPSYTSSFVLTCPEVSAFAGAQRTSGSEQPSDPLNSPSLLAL
Large screens that a line does not name were inactive; ! = not confirmed by another sample. Shown are actives, neighbours in structure and some others; about 2.2% of the full set was active somewhere.

CC(=O)Nc1c(O)nc(SC/C=C/CSc2nc(O)c(NC(C)=O)c(=O)[nH]2)[nH]c1=O	FGF22 binding 43.0
CCc1ccc(N2CC(C(=O)Nc3ccccc3N3CCCC3)CC2=O)cc1 (configuration not stated)	CFTR F508del cor 9.2 (no result: dFosB act)
CCN(Cc1ccccc1)C(=O)CSc1nncn1C	FGF22 binding 43
COc1ccc(S(=O)(=O)N[C@@H]2CC[C@@H](CC(=O)NCCc3ccncc3)O[C@@H]2CO)cc1	none (no result: dFosB act)
O=C(Nc1ccccc1C(=O)N/N=C/c1ccncc1)c1ccccc1	FGF22 binding 44.3
CN1CCN(C(c2ccc(Br)cc2)c2cc(Cl)c3cccnc3c2O)CC1 (configuration not stated)	dFosB act 29
CC(Sc1ccsc1[N+](=O)[O-])C(=O)NCc1ccccc1 (configuration not stated)	FGF22 binding 43.2 (no result: dFosB act)
CCn1cc(CN2CCc3c([nH]c4ccccc34)C2c2cccc(OC)c2OC)c(C)n1 (configuration not stated)	FGF22 binding 44 (no result: CFTR F508del cor)
CCNC(=O)[C@H]1[C@H](CO)[C@H]2Cn3c(ccc(C4=CCCC4)c3=O)[C@H]2N1C(=O)C1CC1	none (no result: CFTR F508del cor, dFosB act)
CCCn1cc(SCC(=O)NCc2ccco2)c2ccccc21	none (no result: CFTR F508del cor, FGF22 binding, S100A4 MyoIIA)
COCC(=O)N(C)C[C@@H]1Oc2ncc(-c3ccccc3C)cc2C(=O)N([C@H](C)CO)C[C@H]1C	none (no result: dFosB act)
CN1CCCCN2[C@@H](CO)[C@@H](c3ccc(C#CC4(O)CCCC4)cc3)[C@@H]2C1	S100A4 MyoIIA 92.0 (no result: dFosB act)
CO[C@@H]1CN(C)C(=O)c2ccc(NS(C)(=O)=O)cc2OC[C@@H](C)N(CCC(F)(F)F)C[C@H]1C	none (no result: FGF22 binding, dFosB act)
CCCNC(=O)N1CC2(CCN(CC3CCOCC3)CC2)c2c(n(C)c3cc(OC)ccc23)[C@@H]1CO	none (no result: S100A4 MyoIIA, dFosB act)
Cc1cccc2c(N=NC(=O)c3ccc(NS(=O)(=O)c4cccs4)cc3)c(O)[nH]c12	none
S=C(NCc1cccs1)NCC1CCCO1 (configuration not stated)	none
O=C(Nc1cc(F)ccc1F)N1C[C@@H]2[C@H](c3ccccc31)[C@H](CO)N2Cc1cccnc1	none (no result: dFosB act)
COc1ccc(NC(=S)N/C(=N/S(=O)(=O)c2ccc(C)cc2)c2ccccc2)cc1	FGF22 binding 43.2
CCCCn1c(O)c(N=NC(=O)c2ccncc2)c2cc(Br)ccc21	FGF22 binding 44
C[C@@H]1CN([C@@H](C)CO)C(=O)c2cc(NC(=O)Nc3ccc(C(F)(F)F)cc3)ccc2O[C@H]1CN(C)C(=O)Nc1ccccc1	none (no result: dFosB act)
CC(=O)NC(c1ccc2ccccc2c1)c1ccc2cccnc2c1O (configuration not stated)	CFTR F508del cor 13
COc1cc(C(=O)Nc2ccc(C)cc2)c2ccccc2n1	CFTR F508del cor 11.1
COC(=O)C1CCN(C(=O)Cc2ccccc2OC)CC1	FGF22 binding 43.1
COCC(=O)NCc1ccc2c(c1)cc(C)n2C	none
CCCC(=O)NC(c1ccc(Cl)cc1)c1ccc2cccnc2c1O (configuration not stated)	CFTR F508del cor 15
C[C@H]1CCCCO[C@H](CN(C)S(=O)(=O)c2ccccc2)[C@@H](C)CN([C@@H](C)CO)C(=O)c2cc(NC(=O)NC3CCCCC3)ccc2O1	none (no result: dFosB act)
Clc1cccc(-c2ccc(C=Nc3ccc(N4CCOCC4)cc3)o2)c1Cl	CFTR F508del cor 14
CC1=C(C(=O)N(C)C)CC(CC(=O)NC2CC2)C(=O)N1Cc1ccccc1 (configuration not stated)	none (no result: dFosB act)
CC=Cc1ccc2n(c1=O)C[C@@H]1[C@@H](CO)[C@H](C(=O)NCc3ccc(F)cc3)[C@H]2N1CC (mixture of isomers)	none (no result: dFosB act)
CCCNC(=O)COC(=O)c1ccc(Cl)c(S(=O)(=O)N2CCCC2)c1	none (no result: CFTR F508del cor, FGF22 binding, S100A4 MyoIIA)
C#CCOCCOCCOCCNc1nc(N2CCN(C(=O)[C@H]([C@@H](C)CC)n3cc([C@@H](N)CC(C)C)nn3)CC2)nc(N2CCN(C(=O)[C@H](Cc3ccc(O)cc3)n3cc([C@@H](N)CC(C)C)nn3)CC2)n1	none (no result: dFosB act)
CC(Sc1ccsc1[N+](=O)[O-])C(=O)N1CCN(c2ccccn2)CC1 (configuration not stated)	FGF22 binding 44.1
CC(OC(=O)C1CC1)C(=O)Nc1cc(C(F)(F)F)ccc1Cl (configuration not stated)	FGF22 binding 44
O=C(c1cccs1)N1CCN=C1SCc1ccccc1F	FGF22 binding 43.2
O=c1nc(Oc2ccccc2)nc2ncccn12	FGF22 binding 43.4 (no result: dFosB act)
Cc1nc2nc(SCC(=O)O)nn2c(C)c1Cc1ccccc1Cl	FGF22 binding 43
COC(=O)c1oc2ccccc2c1NC(=O)c1ccccc1O	FGF22 binding 43
Cc1noc(C)c1NC(=O)Nc1ccc2c(c1)C(=O)N(C)[C@H]1CC[C@H](CC(=O)N(C)C)O[C@@H]1CO2	none (no result: dFosB act)
NC(=S)NN=Cc1nccc2c(N)cccc12	CFTR F508del cor 13 (no result: dFosB act)
C[C@@H]1CN([C@H](C)CO)C(=O)c2cccc(NS(=O)(=O)c3cn(C)cn3)c2O[C@H]1CN(C)Cc1ccc(C(=O)Nc2ccccc2N)cc1	none (no result: dFosB act)
Cc1c(OCC(=O)NCCCN2CCOCC2)ccc2c3c(c(=O)oc12)CCCC3	none
O=C(C[C@@H]1CC[C@@H]2[C@H](COC[C@H](O)CN2S(=O)(=O)c2ccccc2Cl)O1)N1CCC(Cc2ccccc2)CC1	S100A4 MyoIIA inconclusive (no result: dFosB act)
C[C@@H]1CN([C@@H](C)CO)C(=O)c2cc(NS(=O)(=O)c3ccccc3)ccc2O[C@H]1CN(C)S(C)(=O)=O	none (no result: dFosB act)
Cc1ccc(/C=C/C(=O)O)cc1S(=O)(=O)Nc1ccc(C(=O)O)cc1	none
CN(C)C(=O)[C@@H]1[C@@H](CO)[C@@H]2Cn3c(ccc(C4=CCCC4)c3=O)[C@H]1N2CC1CCOCC1	none (no result: CFTR F508del cor, dFosB act)
C[C@H](CO)N1C[C@H](C)[C@@H](CN(C)C(=O)Nc2ccccc2)Oc2ccc(NC(=O)CCC(F)(F)F)cc2CC1=O	none (no result: dFosB act)
C[C@@H]1CN([C@@H](C)CO)S(=O)(=O)c2ccc(C#C[C@@H](C)O)cc2O[C@H]1CN(C)Cc1ccccc1	none (no result: dFosB act)
N#C[C@@H]1[C@H](c2ccc(-c3cccc(F)c3)cc2)[C@H](CO)N1C(=O)NC1CCCC1	CFTR F508del cor 8.6 (no result: dFosB act)
COc1ccccc1C#Cc1ccc([C@@H]2[C@@H](CO)N(C(=O)C3CCCC3)[C@H]2C#N)cc1	none (no result: FGF22 binding, dFosB act)
Cc1cccc2sc(N(CCCN(C)C)C(=O)c3ccc(S(=O)(=O)N4CCc5ccccc5C4)cc3)nc12	dFosB act 62
C[C@H](NC(=O)c1ccccc1)C(=O)Nc1nc(-c2ccccn2)cs1	FGF22 binding 42.9
CCNC(=O)C[C@@H]1CC[C@@H]2[C@@H](COc3ccc(NC(=O)Nc4ccccc4OC)cc3C(=O)N2C)O1	none (no result: dFosB act)
O=C(c1ccc(S(=O)(=O)NCC2CCCO2)cc1)N1CCN(c2cccc(Cl)c2)CC1 (configuration not stated)	CFTR F508del cor 16
CC(=O)N(C)C[C@H]1Oc2cc(C#CC3CCCC3)ccc2S(=O)(=O)N([C@@H](C)CO)C[C@H]1C	none (no result: dFosB act)
C=C1C(=O)O[C@H]2[C@H]1[C@H](OC(=O)/C(C)=C\C)C[C@]1(CO1)[C@@H]1[C@H](OC(C)=O)C=C(C)[C@]21O	none
O=C(/C=C/c1ccc(Br)cc1)NC(=S)N1CCOCC1	FGF22 binding 44
Cc1ccc(S(=O)(=O)N(C)C[C@@H]2OCCCC[C@H](C)Oc3ccc(NC(=O)NC4CCCCC4)cc3C(=O)N([C@H](C)CO)C[C@@H]2C)cc1	none (no result: dFosB act)
C[C@H](CO)N1C[C@H](C)[C@@H](CN(C)C(=O)Nc2ccc(C(F)(F)F)cc2)Oc2ccc(NC(=O)Nc3ccccc3)cc2C1=O	FGF22 binding 19!
COc1cccc2cc(C(=O)Nc3ccc(F)cc3)c(=Nc3ccc(C(=O)O)cc3)oc12	FGF22 binding 43.0
